The source made the active and inactive calls. The calls are words filed in the database; no cut-off is given here. A value given as a limit tells only on which side of the number the result lay.

The IC50 is the concentration needed to halve the response being measured.

Data set [1] concerns A549. The experiment in a line: Antiproliferative activity against human A549 cells after 72 hrs by MTT assay. The class given is functional, cell-based. To be noted: A549, 72 h. The essentials: (§1)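 Cells (A549, A549/DDP, SPC-A-1, LTEP-G-2, non-tumor bronchial epithelial HBE) were exposed in triplicate to vehicle or compound for 72 h. MTT (5 mg/mL in PBS) was then added for 4 h, formazan was dissolved in DMSO, and absorbance was read at 570 nm. IC50 values were derived from viability.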

Data set [2] has as its system A549/CDDP. The experiment in a line: Antiproliferative activity against human A549/CDDP cells after 72 hrs by MTT assay. Type of data set: functional, cell-based. An outline of the steps: as §1
A general note: Formazan colour is commonly taken as a measure of viable cells.

The target of data set [3] is T1, Thioredoxin reductase (Homo sapiens, UniProt Q16881+Q9NNW7+Q86VQ6). Briefly: Inhibition of thioredoxin reductase (unknown origin) after 2 hrs by DTNB dye based microplate spectrophotometry. Type of data set: protein assay. An outline of the steps:
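NADPH-reduced TrxR (0.16 µM) was preincubated in triplicate with vehicle DMSO (0.1%, v/v) or varying compound concentrations for 2 h. It was then reacted with 2 mM DTNB and 200 µM NADPH for 3 min, and absorbance was read at 412 nm. IC50 was derived.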

For data set [4], the target named is T1, Thioredoxin reductase. The experiment in a line: Inhibition of thioredoxin reductase in human A549/CDDP cells by DTNB dye based microplate spectrophotometry. Type of data set: cell-based. The essentials:
(§2)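 A549 or A549/DDP cells were treated with varying compound concentrations for 24 h, then harvested, homogenized and centrifuged. Protein (50 µg) was reacted in triplicate with NADPH and DTNB in TE buffer at 37 °C for 1 h, and TNB was read at 412 nm. Activity was taken from a purified-TrxR standard curve, and IC50 was derived.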

Data set [5] can be described thus: Antiproliferative activity against human LTEP-G2 cells after 72 hrs by MTT assay. Type of data set: functional, cell-based. An outline of the steps: as §1
Data set [6] in a line: Antiproliferative activity against human SPC-A1 cells after 72 hrs by MTT assay. The class given is functional, cell-based. To be noted: SPCA1, 72 h. An outline of the steps:
as §1

The target of data set [7] is T1, Thioredoxin reductase. The experiment in a line: Inhibition of thioredoxin reductase in human A549 cells by DTNB dye based microplate spectrophotometry. The class given is cell-based. The essentials: as §2
Data set [8] can be described thus: Cytotoxicity against NHBE cells after 72 hrs by MTT assay. The class given is cell-based. The conditions noted are these: Homo sapiens. An outline of the steps: as §1
The subject of data set [9] is A549/CDDP. Briefly: Induction of apoptosis in human A549/CDDP cells at 0.6 to 1.2 uM after 24 hrs by annexin V-FITC/propidium iodide staining-based flow cytometry. Type of data set: functional, cell-based. The essentials:
(§3)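 Cells were seeded at 1 × 10^5/well and treated 24 h with DMSO (1%) or compound. They were then washed in PBS, stained with FITC-Annexin V and propidium iodide, and apoptotic fractions were quantified by flow cytometry.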
(A flow cytometer gives signals particle by particle.)

The subject of data set [10] is A549. The experiment in a line: Induction of apoptosis in human A549 cells at 2.1 to 4.2 uM after 24 hrs by annexin V-FITC/propidium iodide staining-based flow cytometry. The class given is functional, cell-based. The essentials: as §3
Data set [11] has as its target ATP-dependent translocase ABCB1 (Homo sapiens, UniProt P08183). Briefly: Inhibition of P-gp ATPase activity in human A549/CDDP cells at 200 uM by luminescence assay (reference value: 706683 +/- 23554 RLU). The class given is cell-based.

Chain of ATP-dependent translocase ABCB1 (P08183 whole entry): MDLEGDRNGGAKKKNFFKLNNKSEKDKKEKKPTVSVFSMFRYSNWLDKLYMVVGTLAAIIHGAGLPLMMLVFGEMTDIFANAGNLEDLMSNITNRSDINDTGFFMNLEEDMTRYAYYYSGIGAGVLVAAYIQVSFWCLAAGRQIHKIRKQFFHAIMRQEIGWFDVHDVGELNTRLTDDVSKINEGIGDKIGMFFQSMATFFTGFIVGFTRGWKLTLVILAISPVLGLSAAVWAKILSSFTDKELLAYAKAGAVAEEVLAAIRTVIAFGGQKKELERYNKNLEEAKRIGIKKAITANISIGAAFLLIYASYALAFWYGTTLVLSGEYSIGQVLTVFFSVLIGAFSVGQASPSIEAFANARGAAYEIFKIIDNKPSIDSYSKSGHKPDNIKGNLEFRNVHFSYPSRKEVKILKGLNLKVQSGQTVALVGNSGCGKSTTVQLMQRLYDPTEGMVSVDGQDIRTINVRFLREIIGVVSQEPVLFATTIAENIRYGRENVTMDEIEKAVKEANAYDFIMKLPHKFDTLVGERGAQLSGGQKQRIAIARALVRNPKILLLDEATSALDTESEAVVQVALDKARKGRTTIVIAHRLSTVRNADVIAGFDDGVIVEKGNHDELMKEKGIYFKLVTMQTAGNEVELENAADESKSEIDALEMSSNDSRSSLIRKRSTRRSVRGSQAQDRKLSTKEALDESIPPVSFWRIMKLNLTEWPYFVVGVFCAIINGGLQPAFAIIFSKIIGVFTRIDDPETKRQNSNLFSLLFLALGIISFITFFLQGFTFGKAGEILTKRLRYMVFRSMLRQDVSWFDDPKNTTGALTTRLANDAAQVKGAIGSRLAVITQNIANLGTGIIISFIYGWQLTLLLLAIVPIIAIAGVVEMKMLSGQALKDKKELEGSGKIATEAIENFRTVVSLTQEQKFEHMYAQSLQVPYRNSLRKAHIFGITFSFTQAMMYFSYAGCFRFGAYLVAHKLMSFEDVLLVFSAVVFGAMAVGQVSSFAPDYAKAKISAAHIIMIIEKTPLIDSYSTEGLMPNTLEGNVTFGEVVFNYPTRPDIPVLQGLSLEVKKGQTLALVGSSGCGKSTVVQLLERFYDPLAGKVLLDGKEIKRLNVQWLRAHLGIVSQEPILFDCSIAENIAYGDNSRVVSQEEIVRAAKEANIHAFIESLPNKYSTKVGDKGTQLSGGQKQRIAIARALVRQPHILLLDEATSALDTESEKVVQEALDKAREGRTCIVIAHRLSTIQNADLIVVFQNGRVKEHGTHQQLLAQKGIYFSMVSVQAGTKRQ

Turning to `Cc1nc(C)c(/C=C/C(=O)/C=C/c2ccccc2)nc1C`, the IC50 in data set [1] was found to be 12.3 µM; in data set [2] it was 11.9 µM.

As for `COc1cccc(/C=C/C(=O)/C=C/c2nc(C)c(C)nc2C)c1O`, the IC50 in data set [3] turned out to be 5.3 µM; in data set [1], 2.85 µM; in data set [4], 4.64 µM; in data set [2], 2.19 µM; in [5], 5.01 µM; in [6] it was 5.71 µM. In addition, the results for the IC50 in data set [7] and in [8] were 4.73 µM and 17.6 µM, respectively.

With `Cc1nc(C)c(/C=C/C(=O)/C=C/c2ccc(Cl)cc2)nc1C`, the figures for the half-maximal inhibitory concentration (IC50) in data set [1] and in data set [2] were 15.8 µM and 7.49 µM, respectively.

`Cc1nc(C)c(C)nc1C` [LIGUSTRAZINE]: the IC50 in data set [3], in data set [1], in [4], in data set [2] and in data set [7] was > 200 µM in each case. Moreover, the outcome in data set [9] and in [10] was Active.

As to `Cc1ccc(/C=C/C(=O)/C=C/c2nc(C)c(C)nc2C)cc1`, the IC50 in data set [1] stood at 4.3 µM; in data set [2], 3.99 µM.

In the case of `Cc1nc(C)c(/C=C/C(=O)/C=C/c2ccc(F)cc2)nc1C`, the figures for the IC50 in data set [1] and in [2] were 5.9 µM and 7.44 µM, respectively.

As for `Cc1nc(C)c(/C=C/C(=O)/C=C/c2ccc3ccccc3c2)nc1C`, the values for the IC50 in [1] and in [2] were 7.1 µM and 11.8 µM, respectively.

On to `COc1ccc(/C=C/C(=O)/C=C/c2nc(C)c(C)nc2C)cc1`, for which the results for the IC50 in data set [1] and in [2] were 3.5 µM and 3.61 µM, respectively.

As to `Cc1nc(C)c(/C=C/C(=O)/C=C/c2cccc([N+](=O)[O-])c2)nc1C`, the figures for the IC50 in data set [1] and in [2] were 6.7 µM and 6.69 µM, respectively.

As for `COc1cc(/C=C/C(=O)/C=C/c2nc(C)c(C)nc2C)cc(OC)c1OC`, the IC50 in data set [3] turned out to be 3.06 µM; in [1] it was 1.6 µM; in [4] it was 1.98 µM; in [2], 1 µM; in data set [5], 2.34 µM; in data set [6], 5.35 µM. Also, the IC50 in data set [7] was found to be 2.36 µM; in data set [8], 14.3 µM.

`Cc1nc(C)c(/C=C/C(=O)/C=C/c2ccccc2O)nc1C`: the results for the IC50 in data set [1] and in data set [2] were 4.78 µM and 3.9 µM, respectively.

For `Cc1nc(C)c(/C=C/C(=O)/C=C/c2ccc([N+](=O)[O-])cc2)nc1C`, the values for the 50% inhibitory concentration (IC50) in [1] and in data set [2] were 9.6 µM and 7.9 µM, respectively.

On to `COc1ccc(/C=C/C(=O)/C=C/c2nc(C)c(C)nc2C)cc1OC`, for which the IC50 in data set [3] was found to be 7.09 µM; in data set [1], 3.79 µM; in data set [4], 4.22 µM; in data set [2] it was 2.44 µM; in data set [5] it was 4.36 µM; in data set [6] it was 5.42 µM. The IC50 is 4.17 µM in [7] and 16.2 µM in data set [8].

`COc1cc(/C=C/C(=O)CC(=O)/C=C/c2ccc(O)c(OC)c2)ccc1O` [CURCUMIN]: the IC50 was 41.42 µM in data set [3]; 38.1 µM in data set [1]; 39.42 µM in [4]; 32.4 µM in [2]; 40.56 µM in data set [7]. In addition, the outcome in data set [9] and in data set [10] was Active.

Molecule `COc1ccc(CCN(C)CCCC(C#N)(c2ccc(OC)c(OC)c2)C(C)C)cc1OC` (stereo not given) [VERAPAMIL] registered an Activity in data set [11] of 641490 RLU.

Take `COc1ccccc1/C=C/C(=O)/C=C/c1nc(C)c(C)nc1C`: the figures for the 50% inhibitory concentration (IC50) in data set [1] and in data set [2] were 3.2 µM and 4.74 µM, respectively.

With `Cc1nc(C)c(/C=C/C(=O)/C=C/c2ccccc2[N+](=O)[O-])nc1C`, the IC50 in [1] amounted to 17.3 µM; in data set [2], 6.39 µM.

Take `COc1cccc(/C=C/C(=O)/C=C/c2nc(C)c(C)nc2C)c1`: the IC50 worked out at 3.3 µM in data set [1] and 3.44 µM in [2].

Regarding `Cc1nc(C)c(/C=C/C(=O)/C=C/c2ccc(O)cc2)nc1C`, the IC50 worked out at 4.01 µM in [1] and 4.79 µM in [2].

For `COc1ccc(/C=C/C(=O)/C=C/c2nc(C)c(C)nc2C)c(OC)c1`, the IC50 was found to be 7.63 µM in data set [3]; 3.07 µM in data set [1]; 4.26 µM in [4]; 2.85 µM in [2]; 5.91 µM in data set [5]; 6.32 µM in data set [6]. The figures for the IC50 in data set [7] and in data set [8] were 4.12 µM and 20.8 µM, respectively.

SODIUM ORTHOVANAD returned an Activity in [11] of 790447 RLU.

As to `Cc1nc(C)c(/C=C/C(=O)/C=C/c2ccc(C(F)(F)F)cc2)nc1C`, the concentration for half-maximal inhibition (IC50) in data set [1] was 11.7 µM; in data set [2] it was 6.9 µM.

Regarding `Cc1nc(C)c(/C=C/C(=O)/C=C/c2cccc(O)c2)nc1C`, the IC50 came out at 4.3 µM in data set [1] and 3.7 µM in data set [2].

For the molecule `Cc1nc(C)c(/C=C/C(=O)/C=C/c2ccc3c(c2)OCO3)nc1C`, the IC50 in data set [1] was 4.5 µM; in data set [2], 5.2 µM.

Values taken from ChEMBL document CHEMBL4428026, “Discovery of New Monocarbonyl Ligustrazine-Curcumin Hybrids for Intervention of Drug-Sensitive and Drug-Resistant Lung Cancer” (J Med Chem, 2016).
